Results taken from ChEMBL document CHEMBL3797069, “Betulin Derivatives Effectively Suppress Inflammation in Vitro and in Vivo” (J Nat Prod, 2016).
Calls of active or inactive are those of the source. The calls are words filed in the database; no cut-off is given here.

Experiments:
J774 [1] = assay: Antiinflammatory activity against mouse J774 cells assessed as inhibition of LPS-induced iNOS expression after 24 hrs by Western blot analysis; assay type: functional, cell-based; settings: J774, 24 h
Outline: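 Murine J774 macrophages in DMEM with 10% heat-inactivated FBS, grown 72 h to confluence, then given LPS plus compound in fresh medium for 24 h. Cells washed in ice-cold PBS and lysed; 20 μg protein per lane on Western blot for iNOS, with β-actin as loading control and chemiluminescent detection. Values relative to LPS-only cells; mean ± SEM, n = 4.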

J774 [2] = assay: Inhibition of LPS-induced iNOS mRNA levels in mouse J774 cells after 6 hrs by qRT-PCR method; assay type: functional, cell-based
Outline: (§1)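 Activated J774 cells received compound at 10 μM alongside LPS. At 3, 6 or 24 h, total RNA was extracted and iNOS, IL-6 or MCP-1 mRNA was measured by TaqMan quantitative RT-PCR (40 cycles, 95 °C/60 °C) in duplicate. Levels came from a standard curve and were normalized to GAPDH. n = 4 versus LPS only.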

J774 [3] = assay: Antiinflammatory activity against mouse J774 cells assessed as inhibition of LPS-induced IL-6 production measured as remaining IL-6 levels at 10 uM after 24 hrs by ELISA; assay type: functional
Outline: (§2)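 J774 macrophages were grown 72 h to confluence, then exposed to LPS with compound at 10 μM in fresh medium for 24 h. IL-6 and MCP-1 in the culture medium were quantified by ELISA. n = 4, mean ± SEM relative to LPS-only cells.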

J774 [4] = assay: Antiinflammatory activity against mouse J774 cells assessed as inhibition of LPS-induced COX-2 expression measured as remaining protein levels at 10 uM after 24 hrs by Western blot analysis; assay type: functional
Outline: (§3)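 Murine J774 macrophages were grown 72 h to confluence in DMEM with 10% heat-inactivated FBS at 37 °C, 5% CO2. Compound was added in fresh medium with LPS for 24 h. Cells were lysed, and 20 μg protein was immunoblotted for COX-2 or iNOS with actin as the loading control, detected by chemiluminescence. n = 4, mean ± SEM versus LPS alone.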

J774 [5] = assay: Antiinflammatory activity in mouse J774 cells assessed as inhibition of LPS-induced nitric oxide production measured as remaining nitric oxide levels at 10 uM by Griess assay; assay type: functional
Outline: (§4)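 Confluent J774 monolayers were treated with LPS plus compound at 10 μM in fresh medium, 24 h. NO was read as accumulated nitrite in the medium by Griess reaction. n = 4, mean ± SEM versus cells cultured with LPS only.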

J774 [6] = assay: Antiinflammatory activity in mouse J774 cells assessed as inhibition of LPS-induced iNOS expression measured as remaining protein levels at 10 uM after 24 hrs by Western blot analysis; assay type: functional; outline: as §3
J774 [7] = assay: Antiinflammatory activity against mouse J774 cells assessed as inhibition of LPS-induced MCP-1 production measured as remaining MCP-1 levels at 10 uM after 24 hrs by ELISA; assay type: functional; outline: as §2
J774 [8] = assay: Antiinflammatory activity against mouse J774 cells assessed as inhibition of LPS-induced MCP-1 production at 10 uM after 24 hrs by ELISA; assay type: functional; settings: J774, 24 h; outline: as §2
J774 [9] = assay: Antiinflammatory activity against mouse J774 cells assessed as inhibition of LPS-induced IL-6 production at 10 uM after 24 hrs by ELISA; assay type: functional; settings: J774, 24 h; outline: as §2
J774 [10] = assay: Antiinflammatory activity against mouse J774 cells assessed as inhibition of LPS-induced iNOS expression at 10 uM after 24 hrs by Western blot analysis; assay type: functional, cell-based; outline: as §3
J774 [11] = assay: Antiinflammatory activity against mouse J774 cells assessed as inhibition of LPS-induced COX-2 expression at 10 uM after 24 hrs by Western blot analysis; assay type: functional; settings: J774, 24 h; outline: as §3
J774 [12] = assay: Antiinflammatory activity against mouse J774 cells assessed as inhibition of LPS-induced nitric oxide production at 10 uM by Griess assay; assay type: functional; outline: as §4
J774 [13] = assay: Downregulation of LPS-induced iNOS mRNA levels in mouse J774 cells after 6 to 24 hrs by qRT-PCR method; assay type: functional, cell-based; outline: as §1
Mus musculus [14] = assay: Antiinflammatory activity in C57BL/6NCrl mouse assessed as inhibition of carrageenan-induced paw edema at 10 mg/kg, ip administered 2 hrs prior to carrageenan challenge measured after 3 hrs by plethysmometry; assay type: functional
Outline: (§5)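 Eight-week-old male mice were dosed ip with compound (10 mg/kg), dexamethasone (2 mg/kg) or PBS-8% DMSO vehicle 2 h before carrageenan. Under medetomidine/ketamine anesthesia, 45 μL of 1.5% λ-carrageenan in saline was given intradermally into one hindpaw, with saline in the contralateral paw. Paw volume was measured by plethysmometer before and at 3 and 6 h. n = 6–12.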

J774 [15] = assay: Downregulation of LPS-induced iNOS expression in mouse J774 cells at 0.3 to 10 uM after 24 hrs by Western blot analysis; assay type: functional, cell-based
Outline: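 Dose–response was run in LPS-activated J774 macrophages over 24 h, with iNOS protein detected by Western blot and actin as the loading control.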

J774 [16] = assay: Downregulation of LPS-induced IL-6 mRNA levels in mouse J774 cells after 6 hrs by qRT-PCR method; assay type: functional, cell-based; outline: as §1
J774 [17] = assay: Downregulation of LPS-induced MCP-1 mRNA levels in mouse J774 cells after 3 to 6 hrs by qRT-PCR method; assay type: functional, cell-based; outline: as §1
Mus musculus [18] = assay: Antiinflammatory activity in C57BL/6NCrl mouse assessed as inhibition of carrageenan-induced paw edema at 10 mg/kg, ip administered 2 hrs prior to carrageenan challenge measured after 6 hrs by plethysmometry; assay type: functional; outline: as §5
J774 [19] = assay: Downregulation of LPS-induced MCP-1 expression in mouse J774 cells at 0.3 to 10 uM after 24 hrs by ELISA; assay type: functional, cell-based
Outline: (§6)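 LPS-stimulated J774 cells were incubated 24 h with compound at 0.3–10 μM. IL-6 and MCP-1 concentrations in the medium were determined by ELISA. Mean + SEM, n = 4, compared with LPS alone.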

J774 [20] = assay: Downregulation of LPS-induced IL-6 expression in mouse J774 cells at 0.3 to 10 uM after 24 hrs by ELISA; assay type: functional, cell-based; outline: as §6

| Structure (SMILES) | Remaining IL-6 level (% of LPS-only) (J774 [3]) [%] | Activity (J774 [4]) [%] | Remaining nitric oxide level (% of LPS-only control) (J774 [5]) [%] | Activity (J774 [6]) [%] | Activity (J774 [7]) [%] | also measured |
| --- | --- | --- | --- | --- | --- | --- |
| C=C(C)[C@@H]1CC[C@]2(/C=N/O)CC[C@]3(C)[C@H](CC[C@@H]4[C@@]5(C)CC[C@H](O)C(C)(C)[C@@H]5CC[C@]43C)[C@@H]12 | 98.3 | 127 | 31.3 | 6.2 | 136.9 | IC50 (J774 [1]): 300 nM; inhibition (J774 [2]): inactive |
| C[C@@H]1C[C@H]2[C@@H]3CCC4=CC(=O)C=C[C@]4(C)[C@@]3(F)[C@@H](O)C[C@]2(C)[C@@]1(O)C(=O)CO [DEXAMETHASONE] | – | – | – | – | – | inhibition at 10 µM (J774 [8]): 38%; inhibition at 10 µM (J774 [9]): 86%; inhibition (J774 [10]): Active; inhibition at 10 µM (J774 [11]): 90%; inhibition at 10 µM (J774 [12]): 85% |
| C=C(C)[C@@H]1CC[C@]2(C(=O)O)CC[C@]3(C)[C@H](CC[C@@H]4[C@@]5(C)Cc6c[nH]nc6C(C)(C)[C@@H]5CC[C@]43C)[C@@H]12 | 39.5 | 58.2 | 53.3 | 27.5 | 28 | Activity (J774 [13]): Active; inhibition in vivo at 10 mg/kg (Mus musculus [14]): 27%; Activity (J774 [15]): Active; Activity (J774 [16]): Active; Activity (J774 [17]): Active; inhibition in vivo at 10 mg/kg (Mus musculus [18]): 44%; Activity (J774 [19]): Active; Activity (J774 [20]): Active |
| C=C(C)[C@@H]1CC[C@]2(C(=O)O)CC[C@]3(C)[C@H](CC[C@@H]4[C@@]5(C)CC6OC(C)(C)OC6C(C)(C)[C@@H]5CC[C@]43C)[C@@H]12 (some centres undefined) | 131.7 | 117.4 | 75.2 | 40.7 | 87 | – |
| C=C(C)[C@@H]1CC[C@]2(C(N)=O)CC[C@]3(C)[C@H](CC[C@@H]4[C@@]5(C)Cc6cnoc6C(C)(C)[C@@H]5CC[C@]43C)[C@@H]12 | 90.9 | 105.5 | 66.5 | 8.3 | 57.6 | IC50 (J774 [1]): 300 nM; inhibition (J774 [2]): inactive |
| C=C(C)[C@@H]1CC[C@]2(C(=O)O)CC[C@]3(C)[C@H](CC[C@@H]4[C@@]5(C)C[C@H](O)[C@H](O)C(C)(C)[C@@H]5CC[C@]43C)[C@@H]12 | 70.7 | 93.4 | 71.4 | 63.6 | 68.3 | – |
| C=C(C)[C@@H]1CC[C@]2(C(=O)O)CC[C@]3(C)[C@H](CC[C@@H]4[C@@]5(C)Cc6c([nH]c7ccccc67)C(C)(C)[C@@H]5CC[C@]43C)[C@@H]12 | 108.9 | 140.9 | 79.5 | 66.6 | 83.4 | – |
| C=C(C)[C@@H]1CC[C@]2(C=O)CC[C@]3(C)[C@H](CC[C@@H]4[C@@]5(C)Cc6cnoc6C(C)(C)[C@@H]5CC[C@]43C)[C@@H]12 | 91.4 | 49.6 | 113.1 | 57.5 | 102.1 | – |
| CCC(=O)OC[C@]12CC[C@]3(C(C)C)C1=C1[C@H](C[C@@H]4[C@@]5(C)CC[C@H](OC(=O)CC)C(C)(C)[C@@H]5CC[C@@]4(C)[C@]1(C)CC2)n1c(=O)n(C)c(=O)n13 | 60 | 43 | 55.7 | 50.5 | 80.3 | – |
| C=C(C)[C@@H]1CC[C@]2(C(=O)O)CC[C@]3(C)[C@H](CC[C@@H]4[C@@]5(C)Cc6nccnc6C(C)(C)[C@@H]5CC[C@]43C)[C@@H]12 | – | – | – | – | – | IC50 (J774 [1]): 300 nM; inhibition (J774 [2]): inactive |
| CC1(C)CC[C@]23CC[C@]4(C)[C@H](CC[C@@H]5[C@@]6(C)Cc7c([nH]c8ccccc78)C(C)(C)[C@@H]6CC[C@]54C)[C@H]2C1OC3 | 92.1 | 94.8 | 96.5 | 94.5 | 96.2 | – |
| C=C(C)[C@@H]1CC[C@]2(CO)CC[C@]3(C)[C@H](CC[C@@H]4[C@@]5(C)CC[C@H](O)C(C)(C)[C@@H]5CC[C@]43C)[C@@H]12 [BETULIN] | 133.9 | 175.1 | 47.9 | 63.4 | 206.5 | – |
| C=C(C)[C@@H]1CC[C@]2(C(=O)O)CC[C@]3(C)[C@H](CC[C@@H]4[C@@]5(C)CC[C@H](O)C(C)(C)[C@@H]5CC[C@]43C)[C@@H]12 [BETULINIC ACID] | 66.1 | 96 | 69 | 57.6 | 98.5 | – |
| C=C(C)[C@@H]1CC[C@]2(C(=O)O)CC[C@]3(C)[C@H](CC[C@@H]4[C@@]5(C)Cc6c([nH]c7ccc(OC)cc67)C(C)(C)[C@@H]5CC[C@]43C)[C@@H]12 | 123.5 | 162.6 | 97.5 | 95.1 | 73.1 | – |
| CC1(C)CC[C@]23CC[C@]4(C)[C@H](CC[C@@H]5[C@@]6(C)Cc7c([nH]c8ccc(F)cc78)C(C)(C)[C@@H]6CC[C@]54C)[C@H]2C1OC3 | 99.3 | 91.8 | 122.6 | 83.9 | 108.5 | – |
| C=C(C)[C@@H]1CC[C@]2(C(=O)O)CC[C@]3(C)[C@H](CC[C@@H]4[C@@]5(C)CCC(=O)C(C)(C)[C@@H]5CC[C@]43C)[C@@H]12 [BETUNOLIC ACID] | 87.1 | 107.1 | 45.3 | 38.3 | 118 | – |
| C=C(C)[C@@H]1CC[C@]2(C(N)=O)CC[C@]3(C)[C@H](CC[C@@H]4[C@@]5(C)Cc6nccnc6C(C)(C)[C@@H]5CC[C@]43C)[C@@H]12 | 82.8 | 89.9 | 111.9 | 34.9 | 79.4 | – |
